Compounds with a hit are over-represented: about 2.7% of the library has one in this group of screens.
PRMT1 inh: blocks human protein arginine methyltransferase 1 | actives 1.3% (n = 370,000) | AID 652257 | Q99873 | inhibition, % at 2.79 µM | recombinant PRMT1, activity-based probe fluorescence polarization;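 active = inhibition above about 21% made by adding two undisclosed values, limit read from the data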
PAD4 FP inh: blocks human protein arginine deiminase 4. Q9UM07. recombinant PAD4, RCA probe fluorescence polarization. inhibition, % at 6.36 µM. actives 0.41% (n = 330,000);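 active = percent inhibition above a cutoff equal to the mean of all tested compounds plus 3 SD, cut at about 15% in these data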;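 also: 0% = PAD4 with RCA probe and DMSO and 100% = probe without PAD4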
Target sequence (Q9UM07 whole entry, looked up): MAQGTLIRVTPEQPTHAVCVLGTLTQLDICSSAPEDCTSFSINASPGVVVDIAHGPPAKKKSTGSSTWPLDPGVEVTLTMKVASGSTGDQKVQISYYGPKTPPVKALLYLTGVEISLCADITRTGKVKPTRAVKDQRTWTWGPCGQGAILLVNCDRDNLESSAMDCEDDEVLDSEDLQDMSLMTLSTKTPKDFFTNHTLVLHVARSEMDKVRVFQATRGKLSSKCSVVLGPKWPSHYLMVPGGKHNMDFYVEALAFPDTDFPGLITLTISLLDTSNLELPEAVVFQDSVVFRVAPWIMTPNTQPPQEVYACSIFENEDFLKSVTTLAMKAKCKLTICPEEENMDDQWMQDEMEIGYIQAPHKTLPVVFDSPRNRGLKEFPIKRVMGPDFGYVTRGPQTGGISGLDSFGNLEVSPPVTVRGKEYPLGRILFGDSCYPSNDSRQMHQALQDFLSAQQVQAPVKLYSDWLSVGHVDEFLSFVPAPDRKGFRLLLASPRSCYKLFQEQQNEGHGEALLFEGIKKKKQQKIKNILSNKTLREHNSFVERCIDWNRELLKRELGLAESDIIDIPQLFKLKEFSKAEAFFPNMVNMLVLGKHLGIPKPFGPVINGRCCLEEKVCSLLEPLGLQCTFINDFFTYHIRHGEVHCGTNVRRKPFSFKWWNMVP
SIAE inh: human SIAE inhibition, primary screen. SIAE FP-Rh probe binding, fluorescence polarization. Q9HAT2. actives 0.69% (n = 370,000). inhibition, % at 9.66 µM. AID 1053197;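 active = inhibition above a cutoff: mean of compounds within the control limits plus 3 SD of those, cut at about 17% in these data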;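 also: 0% = plate median of compound wells and 100% = probe without SIAE protein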
RBBP9 inh: inhibitors of human serine hydrolase RBBP9 | O75884 | recombinant RBBP9, FP-Rh probe fluorescence polarization | inhibition, % at 7.94 µM | actives 0.2% (n = 220,000) | AID 1515;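 active = inhibition above the campaign mean of all tested compounds plus 3 SD, cut at about 14% in these data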;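 also: plate controls were DMSO wells with RBBP9 for no effect and wells lacking RBBP9 protein for full effect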
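System: RBBP9 protein | Quantity: 2.5 µM RBBP9 dispensing solution, before mixing | Reagent: FP-Rh probe, 375 nM dispensing solution | Timing: Enzyme-compound preincubation 30 min, then probe labeling 45 min, 25 °C | Measured by: Fluorescence polarization | Read-out: % inhibition | Replication: One well per compound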
GSTO1 inh: counter-screen for RBBP9 inhibitors: inhibitors of human GSTO1; P78417; recombinant GSTO1, activity-based probe fluorescence polarization; inhibition, % at 5.96 µM; actives 1.1% (n = 300,000);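 active = inhibition above the campaign mean inhibition plus 3 SD, cut at about 35% in these data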;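 also: 0% = GSTO1-1 with DMSO and 100% = wells lacking GSTO1-1 enzyme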
Numbers without * were called inactive; . = no result given; ! = not active in a repeat.

SMILES	PRMT1 inh	PAD4 FP inh	SIAE inh	RBBP9 inh	GSTO1 inh
O=C(c1cc2cc(Cl)ccc2[nH]1)N1CCN(c2ccc(F)cc2)CC1	-0.3	2.0	3.0	.	1.6
COc1ccc(-[n+]2c(C)cc(/C=C3\Sc4ccccc4N3C)cc2C)cc1	24.3*	-4.7	0.6	0.7	2.2
COC(=O)c1nnn(CC(=O)NC(=O)Nc2ccc(F)cc2)c1C(=O)OC	0.5	-1.0	-6.9	5.5	-1.1
O=C(NCc1ccc(F)cc1)C(=O)NCC(c1ccco1)N1CCOCC1 (centres undefined)	2.8	3.4	3.3	-2.3	8.3
O=C(CSc1nc2ccccc2n1CCc1ccccc1)c1ccc(O)c(O)c1	17.7	.	20.0*	-22.2	.
O=C(/C=C/c1ccc(-c2ccccc2)o1)c1ccccc1	24.6*	-8.4	1.4	-8.1	-7.1
Cc1ccc(OCC(=O)c2ccc(Cl)s2)c([N+](=O)[O-])n1	24.3*	-6.9	3.5	-3.5	22.8
COc1ccccc1C(=O)N1CCNC(=O)C1CC(=O)Nc1cccc(C)c1 (centres undefined)	-2.5	-3.4	3.2	-7.5	4.8
CC(C)c1ccccc1-n1c(SCC(=O)N2CCN(c3ccccc3)CC2)nnc1-c1cccnc1	-0.1	-2.7	4.0	-1.5	-1.1
O=C(NCc1nc2ccccc2[nH]1)C1=C[C@H](C2CCCCC2)C[C@H](OCCCCO)O1	-0.3	-5.7	4.4	.	1.6
O=c1cc(/N=C/c2coc3c(ccc4ccccc43)c2=O)[nH]c(=S)[nH]1	-0.8	-1.3	-30.3	-8.5	41.5*
COP(=O)(OC)c1ccc(NCc2cc(O)ccc2O)cc1	21.5*	.	-2.3	.	.
CCN(CC)c1ccc(-n2c(O)c(C=C3N=c4ccccc4=N3)sc2=S)cc1	-1.2	-3.3	-0.6	-9.9	2.1
Cc1c(Cl)cccc1NC(=O)CSc1nncn1-c1ccccn1	24.5*	-2.5	-3.4	.	-1.8
CCOC(=O)c1c(C)oc2c1c(C=NCC1CCCO1)c(O)c1ccccc12 (centres undefined)	18.5	.	7.7	2.6	.
CN(C)CCN(C(=O)c1ccc2c(c1)OCCO2)c1nc2ccc(Cl)cc2s1	2.3	0.0	-1.3	-2.3	-5.2
O=C1CC(N2CCOCC2)C(=O)N1Cc1ccc(N2CCCC2=O)cc1 (centres undefined)	14.5	-4.1	-5.6	-6.7	-5.0
Cc1ccc(-n2c(SCc3nc4ccccc4[nH]3)nnc2-c2ccncc2)cc1	0.4	-3.1	-1.5	-0.6	-1.6
CCNC(=O)CN(c1ccccc1)S(=O)(=O)c1ccc(Cl)cc1	-2.2	0.6	2.7	2.6	1.6
O=C(CSc1nnc(-c2ccc(Cl)cc2)n1Cc1ccco1)c1cccs1	23.4*	-3.7	-10.2	-2.6	1.9
Cc1ccc(-c2nnn(CC(=O)N3C(C)CCCC3C)n2)cc1 (centres undefined)	3.4	1.3	3.2	.	-0.9
Cc1c(CCO)c(=O)n(-c2ccccc2)n1S(=O)(=O)c1c(Cl)cc(Cl)cc1Cl	0.7	-4.5	3.4	-2.9	36.6*
Cc1cc(=O)[nH]c(SCC(=O)Nc2ccc(N3CCCCC3)cc2)n1	0.2	-7.2	2.5	.	.
O=C(OCc1ccccc1)c1ccc(NCc2cc(O)ccc2O)cc1	21.9*	.	12.2	.	.
O=C(CSc1nnnn1-c1ccc2c(c1)OCCO2)N1CCc2ccccc21	0.5	-3.7	26.8*	8.2	-2.4
SMILES	PRMT1 inh	PAD4 FP inh	SIAE inh	RBBP9 inh	GSTO1 inh
S=C1Nc2ccccc2CS1	4.2	.	6.9	.	.
O=C1CC2(CCCCC2)CC(=O)N1CCc1ccccc1	5.9	.	-0.2	.	.
COc1cc(/C=C(\C#N)C(=O)c2ccc(O)c(O)c2)cc(I)c1O	29.2*	-31.8	-9.8	.	45.5*
CC[C@]12c3[nH]c4cc(-c5ccco5)ccc4c3CCN1C(=O)[C@@H](CC(=O)NC/C=C(\C)CCC=C(C)C)C[C@@H]2C(=O)N1CCN(C(=O)C2CC2)CC1	23.2*	-8.2	-6.6	.	.
O=C1OC(c2ccccc2)=N/C1=C\C=C\c1ccccc1[N+](=O)[O-]	0.6	-4.8	3.6	-7.6	2.9
O=C(c1ccc(OCCN2CCCCC2)cc1)c1c(-c2ccc(O)cc2)sc2cc(O)ccc12	0.1	-3.1	27.0*!	.	-45.5
Cc1ccc(NNC(=O)Nc2ccc(Cl)cc2)nn1	24.2*	0.0	-3.1	2.7	23.2
On1onc2c3cc(-c4ccccc4)nc3ccc21	-3.9	0.6	17.6*	12.8	5.7
O=C(CSc1c2c(nc3cc(Cl)ccc13)CCCC2)NCc1ccco1	23.2*	-0.7	-1.0	-3.1	-72.3
CC(Cl)C(=O)c1c[nH]c2ccccc12 (centres undefined)	3.5	3.8	-7.6	0.4	36.5*
COCCCNC(=S)Nc1ccc(OC(F)F)cc1C	-0.7	-5.2	5.9	3.5	1.4
CCSc1nc(=S)n(Cc2ccccc2)c(C)c1C(C)=O	4.4	-3.3	-5.5	-8.3	4.7
COc1ccc(S(=O)(=O)NC(C)C(=O)Nc2ccccc2)cc1Cl (centres undefined)	1.9	0.8	4.0	.	1.0
O=C1NC(=S)SC1=C1CCCC1	24.4*	0.9	-1.5	-16.0	23.2
O=C(CSc1ccc2c(c1)OCCO2)NCc1ccco1	21.8*	0.7	4.5	-3.6	9.6
CC(=O)Nc1ccc(-n2c(C)ccc2-c2ccccc2)cc1	22.6*	4.7	7.7	.	-1.4
N#Cc1c(Nc2ccccc2C(F)(F)F)s[nH]c1=O	20.3	-3.2	10.7	-6.0	-5.3
Cc1cc(-c2ccc(C)c(S(=O)(=O)N3CCN(c4ccc(F)cc4)CC3)c2)on1	-0.1	1.1	4.0	.	1.9
CCC1Oc2ccccc2N(CC(=O)NCc2cccs2)C1=O (centres undefined)	-2.9	1.2	7.5	-5.9	37.3*
O=[N+]([O-])c1cccnc1SCc1ccccc1	-0.6	-3.5	4.8	.	-2.7
COCCCNS(=O)(=O)c1ccccc1	-1.2	1.1	1.6	2.2	1.4
COC(=O)C1=C(C(=O)OC)C2(OC1c1cccc(F)c1)C(=O)c1ccccc1C2=O (centres undefined)	1.1	-5.5	-3.8	-1.9	-5.7
Cc1noc(NS(=O)(=O)c2ccc(NC(=O)CCC3CCCC3)cc2)c1C	-1.0	5.5	11.6	-4.8	-0.6
CCCN1CCN(C(=O)c2ccc(CS(=O)c3ccc(Cl)cc3)o2)CC1 (centres undefined)	-1.5	1.4	0.5	.	7.0
O=S(=O)([N-]c1nc2ccccc2nc1-[n+]1ccc(CCCc2ccccc2)cc1)c1cccs1	3.2	-0.8	-13.9	-6.6	-9.3
SMILES	PRMT1 inh	PAD4 FP inh	SIAE inh	RBBP9 inh	GSTO1 inh
CN(C)c1ccc2nc3ccc(=[N+](C)C)cc-3sc2c1	6.6	-2.7	7.2	6.8	36.1*
CCS(=O)(=O)N1CCCC(C(=O)N2CCc3ccccc3C2)C1 (centres undefined)	-3.0	-5.0	1.9	-8.4	7.6
CC(NC(=O)Cn1ncc(Cl)c(Cl)c1=O)C12CC3CC(CC(C3)C1)C2 (centres undefined)	.	5.0	.	-0.7	36.5*
COC(=O)CCCC1=CC2=CC(=O)C(C)(OC(=O)c3cccs3)C(=O)C2=CN1C1CCCC1 (centres undefined)	3.4	3.4	14.6	.	36.8*
CCC(C)(C)n1nnnc1C(c1ccc(O)c(OC)c1)N1CCc2ccccc2C1 (centres undefined)	23.2*	2.8	1.9	5.3	5.9
COc1ccc(C(=O)/C=C2\Sc3ccccc3N2C)cc1	21.1	1.0	1.7	-7.0	12.1

Screening results as filed in PubChem BioAssay.
